Measurements: ChEMBL document CHEMBL1828613, “Optimization of cellular activity of G9a inhibitors 7-aminoalkoxy-quinazolines” (J Med Chem, 2011)

How the values were obtained:
[1] = molecular target: T1, N-lysine methyltransferase KMT5A (Homo sapiens, UniProt Q9NQR1); assay: Inhibition of SETD8 assessed as hydrolysis of S-adenosyl-L-homocysteine after 2 mins by SAHH-coupled fluorescence assay
T1 sequence (Q9NQR1 whole entry): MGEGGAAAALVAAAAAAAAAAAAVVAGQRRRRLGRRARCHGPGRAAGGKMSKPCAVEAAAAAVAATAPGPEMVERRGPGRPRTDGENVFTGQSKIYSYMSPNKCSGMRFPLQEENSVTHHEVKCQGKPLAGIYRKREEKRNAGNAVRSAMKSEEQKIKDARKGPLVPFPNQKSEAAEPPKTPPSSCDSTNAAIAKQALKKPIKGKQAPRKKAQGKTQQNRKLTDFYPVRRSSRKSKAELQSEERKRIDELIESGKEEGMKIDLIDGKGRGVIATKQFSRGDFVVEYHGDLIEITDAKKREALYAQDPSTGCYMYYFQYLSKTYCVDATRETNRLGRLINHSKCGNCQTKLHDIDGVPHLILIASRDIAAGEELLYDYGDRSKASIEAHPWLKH
How it was run: (§1)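 Same coupled ThioGlo readout (25 mM potassium phosphate pH 7.5, 25 μM SAM, 5 μM SAHH, adenosine deaminase), 4 nM–16 μM inhibitor with 2 min preincubation, 20 min fluorescence at 360/528 nm. Enzyme and substrate by target: SETD7 200 nM with 100 μM H3(1–25); SETD8 250 nM with 500 μM H4(1–24); SUV39H2 100 nM with 200 μM H3K9Me1(1–15).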

[2] = molecular target: Histone-lysine N-methyltransferase SUV39H2 (Homo sapiens, UniProt Q9H5I1); assay: Inhibition of SUV39H2 assessed as hydrolysis of S-adenosyl-L-homocysteine after 2 mins by SAHH-coupled fluorescence assay; how it was run: as §1
Chain of Histone-lysine N-methyltransferase SUV39H2 (Q9H5I1 whole entry): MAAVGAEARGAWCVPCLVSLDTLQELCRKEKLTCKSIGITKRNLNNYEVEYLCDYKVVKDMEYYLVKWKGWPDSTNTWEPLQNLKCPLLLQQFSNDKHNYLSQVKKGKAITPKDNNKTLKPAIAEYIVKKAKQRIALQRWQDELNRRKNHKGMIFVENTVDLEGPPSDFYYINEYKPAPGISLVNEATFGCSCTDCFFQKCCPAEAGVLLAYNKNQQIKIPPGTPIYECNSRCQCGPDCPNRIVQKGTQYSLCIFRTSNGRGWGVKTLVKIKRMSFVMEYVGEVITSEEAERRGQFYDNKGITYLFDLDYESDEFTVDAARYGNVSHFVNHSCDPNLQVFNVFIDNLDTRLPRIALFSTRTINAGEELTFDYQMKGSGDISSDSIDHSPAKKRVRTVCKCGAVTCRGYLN

[3] = molecular target: T2, Histone-lysine N-methyltransferase SETD7 (Homo sapiens, UniProt Q8WTS6); assay: Inhibition of SETD7 assessed as hydrolysis of S-adenosyl-L-homocysteine after 2 mins by SAHH-coupled fluorescence assay; how it was run: as §1
T2 sequence (Q8WTS6 whole entry): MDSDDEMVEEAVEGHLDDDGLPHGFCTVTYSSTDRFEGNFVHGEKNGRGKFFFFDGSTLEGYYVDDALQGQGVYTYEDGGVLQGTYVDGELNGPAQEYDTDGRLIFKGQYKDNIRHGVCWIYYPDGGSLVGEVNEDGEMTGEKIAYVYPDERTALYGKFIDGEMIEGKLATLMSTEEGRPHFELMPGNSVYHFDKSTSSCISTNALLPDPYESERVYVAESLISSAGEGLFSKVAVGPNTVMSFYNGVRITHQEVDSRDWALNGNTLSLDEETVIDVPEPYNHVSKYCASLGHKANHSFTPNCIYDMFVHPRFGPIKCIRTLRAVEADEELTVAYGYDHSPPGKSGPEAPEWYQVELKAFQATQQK

[4] = molecular target: T3, Histone-lysine N-methyltransferase EHMT1 (Homo sapiens, UniProt Q9H9B1); assay: Inhibition of GLP assessed as hydrolysis of S-adenosyl-L-homocysteine after 2 mins by SAHH-coupled fluorescence assay
T3 sequence (Q9H9B1 whole entry): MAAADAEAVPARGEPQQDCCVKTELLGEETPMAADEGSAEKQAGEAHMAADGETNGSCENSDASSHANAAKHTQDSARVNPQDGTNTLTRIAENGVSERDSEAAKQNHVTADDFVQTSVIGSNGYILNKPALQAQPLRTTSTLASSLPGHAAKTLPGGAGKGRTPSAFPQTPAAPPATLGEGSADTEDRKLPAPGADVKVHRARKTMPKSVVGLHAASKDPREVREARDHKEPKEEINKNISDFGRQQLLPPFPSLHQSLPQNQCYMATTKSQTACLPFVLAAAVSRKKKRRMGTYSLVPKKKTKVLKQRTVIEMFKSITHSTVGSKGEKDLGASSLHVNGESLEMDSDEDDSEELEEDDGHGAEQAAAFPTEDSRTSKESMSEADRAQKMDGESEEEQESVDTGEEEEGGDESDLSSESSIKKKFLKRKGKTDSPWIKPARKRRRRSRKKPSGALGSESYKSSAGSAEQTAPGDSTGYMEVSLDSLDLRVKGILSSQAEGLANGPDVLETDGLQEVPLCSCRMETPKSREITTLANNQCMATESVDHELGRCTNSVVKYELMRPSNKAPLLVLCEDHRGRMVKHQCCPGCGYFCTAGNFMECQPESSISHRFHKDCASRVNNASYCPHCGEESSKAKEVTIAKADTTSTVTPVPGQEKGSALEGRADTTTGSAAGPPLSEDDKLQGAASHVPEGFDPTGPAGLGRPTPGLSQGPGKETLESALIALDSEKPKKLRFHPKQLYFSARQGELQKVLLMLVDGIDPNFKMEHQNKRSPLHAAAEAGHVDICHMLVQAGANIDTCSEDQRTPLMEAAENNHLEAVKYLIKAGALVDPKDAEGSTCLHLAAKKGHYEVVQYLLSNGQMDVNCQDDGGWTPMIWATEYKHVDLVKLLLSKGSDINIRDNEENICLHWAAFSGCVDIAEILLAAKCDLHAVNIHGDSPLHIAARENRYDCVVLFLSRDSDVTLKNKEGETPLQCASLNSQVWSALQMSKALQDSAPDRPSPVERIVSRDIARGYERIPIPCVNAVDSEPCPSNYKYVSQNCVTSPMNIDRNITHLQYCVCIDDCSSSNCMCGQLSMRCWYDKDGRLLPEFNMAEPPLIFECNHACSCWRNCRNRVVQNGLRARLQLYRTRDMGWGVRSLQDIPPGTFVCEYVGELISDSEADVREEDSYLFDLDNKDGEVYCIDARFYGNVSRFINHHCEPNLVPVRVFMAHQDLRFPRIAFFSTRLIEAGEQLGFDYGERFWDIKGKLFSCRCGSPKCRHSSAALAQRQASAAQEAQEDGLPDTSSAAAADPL
How it was run: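 GLP at 100 nM was tested by SAHH/adenosine deaminase/ThioGlo coupling in pH 7.5 potassium phosphate buffer with EDTA, MgCl2, Triton X-100 and 25 μM SAM. Inhibitor (4 nM–16 μM) was preincubated 2 min before adding 20 μM H3(1–25). Fluorescence rise (360/528 nm) was tracked 20 min and background-subtracted. IC50 from two independent experiments.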

MDA-MB-231 = assay: Cytotoxicity against human MDA-MB-231 cells assessed as cell viability after 48 hrs by MTT assay; format: functional, cell-based; settings: MDA-MB-231, 48 h
[5] = molecular target: Protein arginine N-methyltransferase 3 (Homo sapiens, UniProt O60678); assay: Inhibition of PRMT3 assessed as hydrolysis of S-adenosyl-L-homocysteine after 2 mins by SAHH-coupled fluorescence assay
Chain of Protein arginine N-methyltransferase 3 (O60678 whole entry): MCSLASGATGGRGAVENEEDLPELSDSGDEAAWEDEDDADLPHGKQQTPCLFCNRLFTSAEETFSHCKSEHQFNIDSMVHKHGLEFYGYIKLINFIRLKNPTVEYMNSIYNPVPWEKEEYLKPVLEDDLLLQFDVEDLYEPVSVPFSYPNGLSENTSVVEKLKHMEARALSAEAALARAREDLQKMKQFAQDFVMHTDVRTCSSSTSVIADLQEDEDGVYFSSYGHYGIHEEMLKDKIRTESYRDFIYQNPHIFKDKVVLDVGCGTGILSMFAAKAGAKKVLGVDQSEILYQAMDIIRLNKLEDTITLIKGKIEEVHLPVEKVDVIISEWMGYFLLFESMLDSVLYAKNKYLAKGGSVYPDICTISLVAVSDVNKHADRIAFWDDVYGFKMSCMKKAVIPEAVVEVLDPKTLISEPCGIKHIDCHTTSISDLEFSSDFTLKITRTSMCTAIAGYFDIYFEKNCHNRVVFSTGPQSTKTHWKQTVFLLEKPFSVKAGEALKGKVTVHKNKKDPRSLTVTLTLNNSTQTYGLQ
How it was run: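 Enzyme-coupled fluorescence readout. Methyltransfer product SAH is converted to homocysteine by SAHH in the presence of adenosine deaminase, and homocysteine is detected with the thiol-sensitive dye ThioGlo. Buffer is 25 mM potassium phosphate pH 7.5 with 1 mM EDTA, 2 mM MgCl2 and 0.01% Triton X-100, plus 5 μM SAHH, 0.3 U/mL deaminase, 25 μM SAM and 15 μM ThioGlo. PRMT3 is at 500 nM. Inhibitor (4 nM–16 μM) is preincubated 2 min, then 10 μM H4(1–24) peptide starts the reaction. Fluorescence is followed for 20 min at ex 360/em 528 nm and background-corrected. IC50 is fitted from two independent experiments.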

IC50 [1]: > 10 µM | IC50 [2]: > 10 µM | IC50 [3]: > 10 µM | IC50 [4]: < 0.015 µM | IC50 [5]: > 10 µM
SMILES: COc1cc2c(NC3CCN(C4CCCCC4)CC3)nc(N3CCCN(C(C)C)CC3)nc2cc1OCCCN1CCCCC1
EC50 (MDA-MB-231): 3.3 µM
